Source: PubChem BioAssay
The entries come from a sample that favours hits as a whole.
PolyA inh: blocks polyadenylation in yeast reporter cells. S. cerevisiae SKY197-pL101 polyadenylation reporter, beta-gal luminescence; efflux-impaired pdr1/pdr3 knockout yeast; score 100 = 6 SD above DMSO. activity score, % at 12 µM. 300,000 tested, 0.02% active. AID 1875;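 active means lowest replicate activity score at least 50, where 100 means six control SD above control mean; inconclusive means lowest score under 50 but half or more replicates reach 50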;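 further: yeast exposed to compound for 9 h at 30 °C; higher score means more reporter readthrough which indicates perturbed polyadenylation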
Calb FLC: C. albicans growth modulation with fluconazole; growth inhibition, % (concentration not given with the values); C. albicans CaCi-2 (fluconazole-resistant clinical isolate) + fluconazole, Alamar Blue growth, 48 h; 300,000 tested, 0.57% active;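 active means growth inhibition above about 58% in most replicates, limit read from the data, passing the limit was not always enough; inconclusive means exactly half the replicates above a set limit; inactive means most replicates below a set limit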;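 further: all wells also contain fluconazole at 8 µg/ml as a sub-toxic cotreatment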
NALP1 inh: blocks the NALP1 inflammasome reconstituted in yeast | S. cerevisiae NALP1/ASC/caspase-1 growth, X-gal OD620, 72 h | inhibition, % at 10 µM | 280,000 tested, 0.61% active | AID 2071; in the data active means inhibition mostly above about 24%, no sharp cut-off; inactive means mostly below about 32%
T cruzi inh: blocks replication of Trypanosoma cruzi; T. cruzi beta-gal in NIH3T3, luminescence, 90 h; inhibition, % (no concentration beside the values); 300,000 tested, 1.4% active; AID 1885;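 active means mean inhibition across valid replicates above about 55%, limit read from the data; inconclusive means mean below that limit but half or more replicates reach it; inactive means mean below it, under half of replicates reach it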;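 further: signal also drops with host cell toxicity which is not excluded here; higher percent means less beta-gal luminescence so fewer parasites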
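System: Mouse NIH/3T3 fibroblasts infected with β-gal-expressing T. cruzi Tulahuen C4 | Quantity: NIH/3T3 cells, 5,000 per well | Reagent: 5000 reporter trypomastigotes per well | Dosing: Compound pinned at 50 nL/well, DMSO | Schedule: 3 h host attachment, then at least 90 h co-culture | Detection: GalScreen luminescence, 60 min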
Lmaj promast: Leishmania major promastigote growth inhibition | inhibition, % at 10 µM | 200,000 tested, 9% active | Leishmania major promastigotes, resazurin fluorescence viability | AID 1063; in the data active means inhibition above about 50%;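 further: promastigotes grown with compound for 44 hours at 28 °C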
NLRP3 yeast inh: inhibitors of NALP3 inflammasome in yeast | 330,000 tested, 0.39% active | Yeast reconstituted NLRP3/ASC/caspase-1, beta-gal luminescence, 24 h | inhibition, % at 10 µM | AID 2825;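 active means inhibition of 50% or more; inactive means inhibition below 50%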
Of the large screens only hits and unclear results are named; the others gave an inactive call.

O=C(Cc1cccs1)Nc1nc2c(s1)CCCC2	none
Cc1cc(/C=N/n2cnnc2)c(C)n1-c1ccc(OCc2ccc(Cl)cc2)cc1	Lmaj promast 98
CC(C)(C)c1nnc(NC(=O)CCS(=O)(=O)c2ccccc2)s1	Calb FLC 93 (no result: Lmaj promast)
COc1ccc(-c2n[nH]c(=S)n2-c2ccc(Br)cc2)cc1OC	none (no result: Lmaj promast)
O=C(NC(Cc1ccccc1)C(=O)N1CCc2ccccc2C1)c1ccccc1 (stereo unspecified)	none (no result: Lmaj promast)
CC(=O)Nc1nc(-c2cccc3ccccc23)cs1	T cruzi inh 57 (no result: Lmaj promast)
COc1ccccc1C(=O)Nc1ccc(S(=O)(=O)N2CCCC2)cc1	none
Nc1ccc(Oc2ccc3nc(-c4ccccc4)c(-c4ccccc4)nc3c2)cc1	Lmaj promast 66
Cc1c(C(=O)O)cccc1-n1c(C)cc(/C=N/NC(=O)c2cc3ccccc3o2)c1C	Lmaj promast 56
O=C(COc1ccc(Cl)cc1)Nc1nnc(C2=COCCO2)o1	none
COCC1CCN(C(=O)c2cc(COc3ccc4c(c3)CCCC4)on2)C1 (stereo unspecified)	NALP1 inh 27 (no result: Lmaj promast)
O=C(NCc1ccco1)C(c1ccco1)N(C(=O)Cn1nnc2ccccc21)c1ccc2c(c1)CCC2 (stereo unspecified)	Lmaj promast 91 (no result: NALP1 inh)
Clc1ccc(CN2CCCCCC2)cc1	none (no result: Lmaj promast)
CCOC(=O)C1(CCc2ccccc2)CCN(C(=O)c2occc2C)CC1	none
CN(C)CCCNC(=O)/C(=C/c1ccc(-c2ccc([N+](=O)[O-])cc2)o1)NC(=O)c1ccccc1	none (no result: Lmaj promast)
C=CCC1(CC=C)CCCN1C(=O)CC1C(=O)NCCN1Cc1ccc(OC)c(OC)c1 (stereo unspecified)	none
COc1ccc(CNC(=O)c2c(N)n(CCCN3CCOCC3)c3nc4ccccc4nc23)cc1	Lmaj promast 87
Cc1ccc(S(=O)(=O)N2CCC(C(=O)NCCCN3CCOCC3)CC2)cc1	none (no result: NALP1 inh, Lmaj promast)
CC(C)c1ccc(N(CC(=O)NCC2CCCO2)C(=O)Cn2nnc(-c3cccs3)n2)cc1 (stereo unspecified)	none
O=C(CSCc1cc(=O)n2ccsc2n1)Nc1ccccc1	none (no result: Lmaj promast)
COc1cc2nc(Nc3ccc(F)cc3)nc(N)c2cc1OC	none (no result: Lmaj promast)
COc1cccc(/C=N\NC(=O)c2ccc(Cn3cc(Br)c([N+](=O)[O-])n3)o2)c1O	Calb FLC 102.4, T cruzi inh 64.1, Lmaj promast 100.2
Cc1cccc(NC(=O)c2ccc([N+](=O)[O-])o2)n1	Lmaj promast 96
Cc1cccc(S(=O)(=O)c2c(C)cc(C)[nH]c2=O)c1	none (no result: Lmaj promast)
Cc1cccc(-n2ncc3c(NC(C)C)ncnc32)c1	none (no result: NALP1 inh)
CC(NC(=S)NCCN1CCOCC1)C12CC3CC(CC(C3)C1)C2 (stereo unspecified)	Lmaj promast 90.5
COc1ccc(CC(=O)NNC2=Nc3cccc4cccc2c34)cc1OC	none (no result: NALP1 inh, Lmaj promast)
Cc1ccccc1/C=N/n1c(-c2ccccn2)n[nH]c1=S	none (no result: Lmaj promast)
CC(CCc1ccccc1)NC(=O)CNC(=S)N(Cc1cccs1)C1CCCC1 (stereo unspecified)	Lmaj promast 51 (no result: NLRP3 yeast inh)
CCNc1ccc(S(=O)(=O)N(C)C)cc1NCC(=O)Nc1ccc(Br)cc1F	Lmaj promast 72
CC(C)(C)C(=O)Cn1c(=N)n(Cc2ccccc2)c2ccccc21	Lmaj promast 57.7
O=C(Nc1ccc(C(=O)OC[C@@H]2CCCN3CCCC[C@H]23)cc1)c1cccc(Br)c1	Lmaj promast 68
COc1ccccc1C(=O)NNC(=S)NC(=O)c1sc2ccccc2c1Cl	PolyA inh inconclusive, Lmaj promast 54
CC(=O)Nc1nnc(-c2ccco2)o1	none
CCN(CC)C(=O)Oc1nnc(SC(C)C)n1-c1ccc(Cl)cc1	none (no result: NALP1 inh, Lmaj promast)
COc1cnc(-c2ccccn2)nc1NC(C)C	Calb FLC 113.3, T cruzi inh 76.9, Lmaj promast 100.3
O=S(=O)(c1ccccc1)N1C2CCC1CC(O)(c1cccnc1)C2 (stereo unspecified)	none
Cc1ccc(-c2c[n+](Cc3cccc(Cl)c3)c3n2CCC3)cc1	T cruzi inh 67 (no result: NALP1 inh, Lmaj promast)
O=C(NNC1=Nc2cccc3cccc1c23)c1ccc(Br)cc1	T cruzi inh 62.0, Lmaj promast 82.1 (no result: NLRP3 yeast inh)
Nc1n[nH]c(N)c1N=Nc1ccc2c(c1)OCO2	T cruzi inh 74
Cc1c(N=Cc2cc(Br)cc(Br)c2O)cccc1C(=O)O	NALP1 inh 58
CC(C)(C)OC(=O)CNC(=O)c1[nH]cnc1C(=O)NCCCCCNC(=O)OC(C)(C)C	none (no result: Lmaj promast)
O=C(Nc1nnc(-c2ccc3c(c2)CCCC3)o1)c1ccccc1	Calb FLC 87.6, Lmaj promast 96.3
COC(=O)[C@H](C)NC(=O)NCc1ccccc1	none (no result: Lmaj promast)
O=C1NCCCCC1NS(=O)(=O)c1ccc(F)c(F)c1 (stereo unspecified)	none (no result: Lmaj promast)
Clc1ccc(N2CCN(c3cnc4ccccc4n3)CC2)cc1	none
Cc1cc(C)cc(NC(=O)c2ccc3nc[nH]c3c2)c1	Lmaj promast 85.5
COc1ccc(CC2(C)OC(c3ccc(Cl)cc3)=NN2C(C)=O)cc1 (stereo unspecified)	Lmaj promast 54.3
O=C(/C=C/c1ccc(OCc2ccccc2)c(OCc2ccccc2)c1)c1cccnc1	Lmaj promast 100 (no result: NALP1 inh)
CCOC(=O)C1(CCCc2ccccc2)CCN(Cc2cnn(C)c2)CC1	Lmaj promast 76.7
CN(C)CCCNC(=O)/C(=C\c1ccc(-c2ccc(Br)cc2)o1)NC(=O)c1ccccc1	Lmaj promast 100
COc1ccc(CN2CNc3nc4ccccc4n3C2)cc1	Lmaj promast 62
CCN(CC)C(=O)C1CCC(CNS(=O)(=O)c2cccc3nsnc23)CC1 (stereo unspecified)	none (no result: Lmaj promast)
C=CCn1c(SCc2ccccc2Cl)nnc1-c1sc2nc(C)cc(C)c2c1N	T cruzi inh 62.8 (no result: Lmaj promast)
CCCc1cc(=O)[nH]c(SCc2nc3ccc([N+](=O)[O-])cc3[nH]2)n1	Calb FLC inconclusive
COc1ccc(-c2cc(=O)oc3cc(OCC(C)=O)ccc23)cc1	Lmaj promast 64
CCCN(CCC)C(=O)Cn1c2ccccc2c2nc(=O)cc(C)n21	none
CC(=O)c1ccc(S(=O)(=O)N2CCc3ccccc3C2)cc1	none (no result: Lmaj promast)
CN1c2ccccc2N(C)C1(C)c1cccc2ccccc12	T cruzi inh 58 (no result: NALP1 inh)
O=C1c2cccc3cc([N+](=O)[O-])cc(c23)C(=O)N1c1ccccc1O	T cruzi inh 58, Lmaj promast 98
COc1ccc(/C(O)=C2/C(=O)C(=O)N(CCCN(C)C)C2c2ccc(C)o2)cc1Cl (stereo unspecified)	none (no result: NLRP3 yeast inh)
O=C(CC1NC(=O)NC1=O)Nc1ccc(Cl)cc1 (stereo unspecified)	NALP1 inh 38
CCCCc1nc2ccccc2c(NC(=O)CNC(C)(C)C)c1CCC	none
COc1ccc(CC(=O)NCC2CCCN(Cc3cc(OC)cc(OC)c3)C2)cc1 (stereo unspecified)	T cruzi inh 58 (no result: Lmaj promast)
CCN(CC)C(=O)COCc1cc(-c2ccc3c(c2)OCO3)on1	none (no result: Lmaj promast)
O=C(Nc1ccccc1)C1CCCCN1S(=O)(=O)c1ccccc1 (stereo unspecified)	none
O=C1c2cnc3nc(SCc4cccc(Cl)c4)nn3c2CC2c3ccccc3CCN12 (stereo unspecified)	PolyA inh inconclusive, Lmaj promast 56
Cc1ccc(S(=O)(=O)/N=C(/c2ccccc2)N2CCOCC2)c(C)c1	Calb FLC 81.2
